Results as given in PMC4430720 (British Journal of Cancer, 2015).
Read-outs that look alike come from different tables or passages of the source. Marks after values point to notes of the source that are not given here. Where a SMILES comes first, the peptide text is derived from it. Bridges are numbered along the chain shown (N, C = ends). [ ]: non-standard residue; d: D form. βAla = NCCC(=O)O

Tests used:
[1] = type: in vivo, human; conditions: for Biological half-life (tumour): corrected for radioactive decay; for AUC24 (tumour): tumour uptake curve over 24 h; for Maximum uptake (mg CIGB-300): tumour uptake, two sites 0.5 ml each
How it was run: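 The first patient dose was 99mTc-labelled and injected at two equidistant points, ~2 cm deep (0.5 ml each). Whole-body gamma-camera images were taken at 10 min and 1, 2, 4, 8, 12, 24 h, with tumour static views at 3 and 24 h. Uptake was quantified by MIRD methodology, with tumour mass from baseline MRI. Half-life used decay-corrected fits, and AUC used mono/biexponential fits.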

[2] = Pharmacokinetics of unincorporated CIGB-300 in plasma; type: in vivo, human; conditions: both groups; highest levels only during the first hour after injection
[3] = Safety evaluation: local and systemic adverse events; type: in vivo, human; conditions: both groups
How it was run: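 Patients received 35 or 70 mg intralesionally once daily for three consecutive days at weeks 1, 3 and 5. Local and systemic adverse events and routine laboratory parameters were recorded. Systemic toxicity was followed for 24 h after each dose, with cardiovascular monitoring during injection and vital signs. The probability of exceeding 30% grade 3 events per group was estimated.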

[4] = system: histamine; assay: Histamine levels in plasma; type: in vivo, human; conditions: both groups
How it was run: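 Stage IIB cervical carcinoma patients received 35 or 70 mg intralesionally. Plasma histamine was measured by commercial EIA before, immediately after, and 5, 15, 30 and 60 min after the first administration. Spearman rank correlation was run between histamine and plasma peptide concentration, and between histamine and allergic-reaction severity.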

[5] = system: B23/NPM; assay: In situ B23/NPM expression in tumour biopsies by immunohistochemistry; type: in vivo, human
How it was run: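 Paraffin-embedded tumour biopsies were taken before and after the three treatment cycles. After deparaffinisation, sections were immunostained with a human B23/NPM monoclonal primary antibody and a commercial immunostaining kit, developed with peroxidase and counterstained with hematoxylin. Pre/post values were compared by paired Student's t-test or Wilcoxon test, chosen by the Shapiro–Wilk normality result.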

[6] = system: stage IIB cervical cancer; assay: Therapeutic response by MRI; type: in vivo, human; conditions: 1-year follow-up
How it was run: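 MRI response was graded by RECIST before and after three peptide cycles, then quarterly for 1 year. Follow-up came after chemoradiotherapy: cisplatin 40 mg m−2 weekly for 6 weeks with 5040 cGy external beam in 28 fractions, then 2600 cGy intracavitary in four fractions. CT and abdominal/gynaecological ultrasonography were used to detect metastasis.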

[7] = type: in vivo, NIH nu/nu nude mice; conditions: 100 μg 99mTc-radiolabelled CIGB-300 intratumour in 0.2 or 0.5 ml PBS
How it was run: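 Female 6–8-week NIH nu/nu mice carried subcutaneous SiHa xenografts (5 × 10^6 cells, right inguinal flank). At 150 mm3, tumours received 100 μg 99mTc-labelled test compound in 0.025, 0.05, 0.2 or 0.5 ml PBS. Planar gamma-camera images were taken immediately and at 0.25, 1, 4, 24, 48 h. Tumour ROI signal was expressed as percent of the total initial image.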

[8] = system: human cervical cancer SiHa cells; assay: Antitumour activity of different CIGB-300 regimens; type: in vivo, NIH nu/nu nude mice; conditions: 200 μg intratumoural per injection, tumour volume by caliper
[9] = 2 ml at a single tumour site, ref Soriano-García et al, 2013, cited from earlier work
[10] = system: high-grade squamous intraepithelial lesions; conditions: intralesional injections; ref Solares et al, 2009; cited from earlier work

Q: Which “Biological half-life (tumour)” value ([1]; group I 35 mg, N=6, mean±s.d.) does the source give for CSCC[C@@H]1NC(=O)[C@H](Cc2c[nH]c3ccccc23)NC(=O)[C@@H](NC(=O)CCNC(=O)[C@H](CCC(N)=O)NC(=O)[C@@H]2CCCN2C(=O)[C@@H]2CCCN2C(=O)[C@H](CCCNC(=N)N)NC(=O)[C@H](CCCNC(=N)N)NC(=O)[C@H](CCCNC(=N)N)NC(=O)[C@H](CCC(N)=O)NC(=O)[C@H](CCCNC(=N)N)NC(=O)[C@H](CCCNC(=N)N)NC(=O)[C@H](CCCCN)NC(=O)[C@H](CCCCN)NC(=O)[C@H](CCCNC(=N)N)NC(=O)CN)CSSC[C@@H](C(=O)O)NC(=O)[C@H]([C@@H](C)O)NC(=O)CNC(=O)[C@H](CC(C)C)NC(=O)[C@H](Cc2c[nH]cn2)NC(=O)[C@H](CCCNC(=N)N)NC(=O)[C@@H]2CCCN2C(=O)[C@H](CO)NC1=O [CIGB-300] (H-GRKKRRQRRRPPQ[βAla]CWMSPRHLGTC-OH; disulfide 15-25; N-terminus and C-terminus assumed) here?
A: Its value is 3.9±0.9 (2.6–5.5) h.

Q: And the “Biological half-life (tumour)” value ([1]; group II 70 mg, N=7, mean±s.d.)?
A: The value was 6.2±1.9 (3.5–10.1) h.

Q: And the “Maximum uptake (mg CIGB-300 per g tumour)” value ([1]; group II 70 mg, tumour mass estimated by MRI, N=6, mean±s.d.)?
A: The value was 1.1±0.8 (0.4–2.7) ^b mg g^−1.

Q: And the “Maximum tumour uptake, 70 mg compared with 35 mg” value ([1]; mean values, P=0.01)?
A: Its value is “two-fold higher”.

Q: What about the “AUC24 (tumour)” value ([1]; group I 35 mg, N=6, mean±s.d.) of the same compound?
A: Its value is 132±72.2 (45.3–235) mg h.

Q: And the “AUC24 (tumour)” value ([1]; group II 70 mg, N=7, mean±s.d.)?
A: Its value is 385±167 (90.3–646) mg h.

Q: What about the “Maximum uptake (mg CIGB-300)” value ([1]; group I 35 mg intralesional, N=6, mean±s.d.) of the same compound?
A: The value was 16.1±8.9 (3.8–27.2) mg.

Q: And the “Maximum uptake (mg CIGB-300)” value ([1]; group II 70 mg intralesional, N=7, mean±s.d.)?
A: Its value is 31.3±12.9 (9.9–48.7) mg.

Q: What about the “CIGB-300 levels in blood over time” value [2] of the same compound?
A: Its value is “near undetectable after 8 h”.

Q: And the “Blood counts and serum chemistry values, baseline vs post-treatment” value [3]?
A: Its value is “no differences”.

Q: And the “Time to return of plasmatic histamine to normal levels (1 ng ml^−1)” value ([4]; after first injection, rapid increase first)?
A: Its value is 15 min.

Q: And the “Overall histamine median when grade 1 allergic-like events occurred” value ([4]; plasma)?
A: Its value is 0.7 ng/mL.

Q: What about the “Overall histamine median when grade 2 allergic-like events occurred” value ([4]; plasma) of the same compound?
A: Its value is 3.5 ng/mL.

Q: And the “B23/nucleophosmin expression at the nucleoplasm” value ([5]; after CIGB-300 treatment)?
A: The value was “not considerably modified”.

Q: What about the “Patients with reduced nucleolar B23/NPM expression after CIGB-300 treatment” value ([5]; evaluated patients of both groups) of the same compound?
A: The value was 10 out of the 12.

Q: And the “Levels of in situ B23/NPM in tumour biopsies, post CIGB-300” value ([5]; group I (35 mg), N=6, mean±s.d., baseline 56.0±17.6, Student's t-test p 0.14)?
A: The value was 36.4±18.9.

Q: What about the “Deaths because of disease progression, whole trial” value ([6]; both groups) of the same compound?
A: Its value is “four”.

Q: What about the “Deaths because of disease progression, group I” value ([6]; group I (35 mg)) of the same compound?
A: The value was “three”.

Q: What about the “CIGB-300 tumour uptake, higher injection volume” value [7] of the same compound?
A: The value was “worse tumour uptake”.

Q: And the “Three cycles of three consecutive daily injections” value [8]?
A: The value was “minimal frequency required to reduce tumour growth”.

Q: And the Maximum tumour uptake ([9]; 35 mg)?
A: The Maximum tumour uptake was 14.9 ± 6.4 mg.

Q: And the Maximum tumour uptake ([9]; 70 mg)?
A: The Maximum tumour uptake was 10.4 ± 8.3 mg.

Q: What about the “Patients with full histological regression” value [10] of the same compound?
A: Its value is 19%.

Q: What about the “Patients with significant colposcopic response” value [10] of the same compound?
A: Its value is 90%.

Q: What about the “Previously positive patients with negative human papillomavirus DNA” value [10] of the same compound?
A: The value was 48%.
